Laboratory results: ChEMBL document CHEMBL1127038 (J Med Chem, 1993)

Assays:
Cavia porcellus [1] = species on record: Cavia porcellus; test: Negative chronotropic activity was calculated from log concentration/response curves; assay type: functional
Cavia porcellus [2] = species on record: Cavia porcellus; test: Nagative inotropic activity was expressed as percent changes in developed tension in isolated guinea pig left atrium at 10 e-5 M; assay type: functional, Cardiac atrium
How it was run: (§1)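 Isolated guinea pig left atrium, electrically driven at 1 Hz. Developed tension measured at 10⁻⁵ M and given as percent change from control, mean ±SEM, n = 5-6.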

Cavia porcellus [3] = species on record: Cavia porcellus; test: Inhibition concentration of vasodilation was calculated from log concentration/response curves; assay type: functional
How it was run: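 K⁺-depolarized guinea pig aortic strips, calcium-induced contraction. Potency is from log concentration/response curves by Litchfield–Wilcoxon probit analysis, n = 6-8.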

Cavia porcellus [4] = species on record: Cavia porcellus; test: Negative inotropic activity was calculated from log concentration/response curves; assay type: functional
How it was run: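 Guinea pig left atrium driven at 1 Hz; decrease in developed tension measured. Potency is from log concentration/response curves by Litchfield–Wilcoxon probit analysis, n = 6-8.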

Cavia porcellus [5] = species on record: Cavia porcellus; test: Nagative chronotropic activity was expressed as percent changes in atrial rate on guinea pig spontaneously beating isolated right atrium at 10 e-5 M; assay type: functional, Cardiac atrium
Cavia porcellus [6] = species on record: Cavia porcellus; test: Percent inhibition of calcium-induced contraction on K+ -depolarized guinea pig aortic strips at 10 e-4 M; assay type: functional, Aorta
How it was run: (§2)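 Guinea pig aortic strips depolarized with K⁺ and contracted by calcium. Inhibition of the calcium-induced contraction measured at 10⁻⁴ M, mean ±SEM, n = 6-7.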

Cavia porcellus [7] = species on record: Cavia porcellus; test: Nagative inotropic activity was expressed as percent changes in developed tension in isolated guinea pig left atrium at 10E-5 M; assay type: functional, Cardiac atrium; how it was run: as §1
Cavia porcellus [8] = species on record: Cavia porcellus; test: Percent inhibition of calcium-induced contraction on K+ -depolarized guinea pig aortic strips at 10E-4 M; assay type: functional, Aorta; how it was run: as §2
Cavia porcellus [9] = species on record: Cavia porcellus; test: Nagative chronotropic activity was expressed as percent changes in atrial rate on guinea pig spontaneously beating isolated right atrium at 10E-5 M; assay type: functional, Cardiac atrium

| IC50 (Cavia porcellus [3]; Cavia porcellus) | IC50 (Cavia porcellus [3]) | SMILES | ED30 (Cavia porcellus [1]) | Change (Cavia porcellus [2]) | ED50 (Cavia porcellus [4]) | Change (Cavia porcellus [5]) | Inhibition (Cavia porcellus [6]) | Change (Cavia porcellus [7]) | Inhibition (Cavia porcellus [8]) | Change (Cavia porcellus [9]) |
| --- | --- | --- | --- | --- | --- | --- | --- | --- | --- | --- |
| 380 nM | – | COc1ccc(CCN(C)CCCC(C#N)(c2ccc(OC)c(OC)c2)C(C)C)cc1OC (stereo not drawn) | 70 nM | 84% | 610 nM | 94% | – | – | – | – |
| – | – | COc1ccc(CCN(C)C2CCCC(C(C#N)(c3ccc(OC)c(OC)c3)C(C)C)C2)cc1OC (stereo in doubt; 2a) | 75 nM | 84% | 100 nM | 78% | 37% | – | – | – |
| – | – | COc1ccc(CCN(C)C2CCCC(C(C#N)(c3ccc(OC)c(OC)c3)C(C)C)C2)cc1OC (stereo in doubt; 2b) | 230 nM | 75% | 1300 nM | 93% | 30% | – | – | – |
| – | 18000 nM | COc1ccc(CCN(C)C2CCCC(C(C#N)(c3ccc(OC)c(OC)c3)C(C)C)C2)cc1OC (stereo in doubt; 2c) | 1300 nM | 86% | 60 nM | 89% | 49% | – | – | – |
| 10000 nM | – | COc1ccc(CCN(C)C2CCCC(C(C#N)(c3ccc(OC)c(OC)c3)C(C)C)C2)cc1OC (stereo in doubt; 2d) | 420 nM | 74% | 200 nM | 75% | 58% | – | – | – |
| – | 17000 nM | COc1ccc(CCNC2CCCC(C(C#N)(c3ccc(OC)c(OC)c3)C(C)C)C2)cc1OC (stereo in doubt; 7a) | 2400 nM | – | 900 nM | – | – | 82% | 62% | 78% |
| – | – | COc1ccc(CCNC2CCCC(C(C#N)(c3ccc(OC)c(OC)c3)C(C)C)C2)cc1OC (stereo in doubt; 7b) | 60 nM | – | 110 nM | – | – | 74% | 35% | 66% |
| – | – | COc1ccc(CCNC2CCCC(C(C#N)(c3ccc(OC)c(OC)c3)C(C)C)C2)cc1OC (stereo in doubt; 7c) | 1400 nM | – | 660 nM | – | – | 70% | 40% | 64% |
| – | – | COc1ccc(CCNC2CCCC(C(C#N)(c3ccc(OC)c(OC)c3)C(C)C)C2)cc1OC (stereo in doubt; 7d) | 370 nM | – | 1100 nM | – | – | 83% | 56% | 84% |
